Test: Toxicity liver stage against HepG2, at 10uM
Assay type: cell-based
Design: test concentration 10 uM, cell line HepG2-A16-CD81EGFP
Details: human, HepG2-A16-CD81EGFP cells; read-out: INHIBITION
Procedure, shortened: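 Uninfected HepG2-A16-CD81EGFP cells, 3 × 10^3 per well, 1536-well, plated on prespotted compound at 10 μM final, parasite-free screening media added to match infected plates; puromycin 10 μM positive, DMSO 0.5% negative; run in parallel with 48 h PbLuc assay at 37 °C, 5% CO2; viability by CellTiter-Glo luminescence, normalized to controls.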

| Compound | cytotoxicity at 10 µM [%] |
| --- | --- |
| COC(=O)c1cnc2c(c(C)nn2C)c1OC | 0.822 |
| C/N=C1/c2cc3cc(OC)ccc3n2CCN1Cc1ccccc1 | 69.7 |
| COc1ccccc1OCCNc1snc(Cl)c1C#N | 20.5 |
| NC(=O)c1cccc2nc([C@H]3CCN(Cc4ccccn4)C3)[nH]c12 | 4.32 |
| CCCc1nc2c(c(C)c(C)n2Cc2ccccn2)c(N)c1CC | 23.3 |
| Cc1nccn1CC1CCN(C(=O)c2ccccc2)CC1 | -4.17 |
| O=C(Nc1cnccn1)[C@H]1COC[C@H]2CN(c3ncc(F)cn3)C[C@H]21 | -0.695 |
| COCC(=O)N1CCC2(CC1)COc1ccccc1S(=O)(=O)N(C)C2 | 9.7 |
| c1cnc(N2CCC3(COCc4cnc(N5CCOCC5)nc43)C2)nc1 (centres undefined) | -1.72 |
| CC(C)CNC(=O)CC1(Cn2cnnn2)CCCCC1 | 11.1 |
| Cc1c(C)n(-c2ccccn2)c2nc3c(c(N)c12)CCCC3 | 7.18 |
| CCCc1nc(N2CCCC(C)C2)c2c(n1)c(C)nn2CC (centres undefined) | 15.6 |
| Cc1cccc2c1cnn2CCCNC(=O)C1CC1 | 5.01 |
| COc1ccc(CNC(Cc2ccsc2)c2ccc(C)cn2)c(OC)c1 (centres undefined) | 6.36 |
| CCc1nccn1-c1nccnc1C1CCN(C(=O)COC)CC1 | -19.7 |
| O=C(Cc1ccsc1)N1CCCC(c2n[nH]c3ncccc23)C1 (centres undefined) | -6.8 |
| CNc1cc(C)nc(C2CN(Cc3cc[nH]n3)CCO2)c1 (centres undefined) | -9.09 |
| N#CC(NC(=O)CCCOc1cccnc1)c1ccc(F)cc1F (centres undefined) | 8.23 |
| CCc1ccc(C(=O)Nc2ccc3c(c2)N(C)CCN(C)C3)o1 | -7.69 |
| Cc1ccc(-c2nc(CC(=O)NCC(C)N3CCOCC3)cs2)o1 (centres undefined) | -47.5 |
| CCOCCN1CCN(CCc2ccc3c(c2)CCO3)CC1 | 4.1 |
| CCC(CC)(CNC(=O)OC(C)(C)C)NC(=O)c1cnccn1 | -8.56 |

| Compound | cytotoxicity at 10 µM [%] |
| --- | --- |
| O=C(c1cccnc1O)N1CCOC(c2ccc(Cl)cc2)C1 (centres undefined) | 2.6 |
| c1ccc2oc(N3CCn4c(nnc4C4CC4)C3)nc2c1 | 7.41 |
| CS(=O)(=O)c1ccccc1N[C@@H]1c2ccccc2C[C@@H]1O | -40.5 |
| CCCS(=O)(=O)N1CCC(c2ccc(OC)cc2)CC1 | 2.02 |
| Cc1cnn(CC2CCN(CC(O)Cn3cccn3)CC2)c1 (centres undefined) | -1.66 |
| CC(C)C(C)N(C)Cc1nnc(-c2ccco2)o1 (centres undefined) | 2.65 |
| CCc1nc2c(s1)C(N(C)C(=O)c1csnn1)CCC2 (centres undefined) | -3.71 |
| Cc1cc(C)c(CCNC(=O)CN2CCCN(C(N)=O)CC2)c(C)c1 | -0.819 |
| COc1ccc(CNC(=O)N2CCOCC2C2CC2)cc1C (centres undefined) | 10.4 |
| Cc1cccc(-c2ccc(C(=O)NCCN3CCOCC3)c(=O)[nH]2)c1 | -5.88 |
| CN(C(=O)CN1CCCC1Cc1ccccc1)c1ccccc1 (centres undefined) | 17.8 |
| O=C(CCn1cccn1)NCC(c1cccs1)N1CCCC1 (centres undefined) | 7.02 |
| CC(C)c1noc(CN2CCC(c3nc4cc(Cl)ccc4o3)CC2)n1 | 1.81 |
| O=C(CSc1ccc2c(c1)OCCO2)NS(=O)(=O)c1ccccc1F | 1.98 |
| Cc1ccc(C)c(S(=O)(=O)NC(=O)c2cccc3c2OCCO3)c1 | -4.77 |
| Cc1cc(Cl)ccc1S(=O)(=O)NCC(C)N1CCN(C)CC1 (centres undefined) | 8.35 |
| CC(C)Cc1noc(CN2CCCN(C(=O)c3cccc(Cl)c3)CC2)n1 | -2.34 |
| Cc1cc(N2CCC(N(C)C(=O)c3sccc3C)CC2)nc(C)n1 | 25.9 |
| c1cncc(CNc2cccc(OCCN3CCCCC3)c2)c1 | -0.589 |
| COc1ccc(NC(=O)CSC(F)(F)F)cn1 | -96.6 |
| O=C(CCN1C(=O)CCC1=O)Nc1ccc(Cl)cc1 | -2.79 |
| CCS(=O)(=O)NC(CCSC)C(=O)Nc1cc(F)ccc1C (centres undefined) | 6.29 |

| Compound | cytotoxicity at 10 µM [%] |
| --- | --- |
| COC(=O)c1cccc(C(=O)N2CCN(C(=O)N(C)C)CC2(C)C)c1 | 11.9 |
| Cc1csc(CCCNc2ccc(S(N)(=O)=O)cc2C#N)n1 | -49 |
| CCn1cc(C2CCN(Cc3ccnc(N(C)C)c3)CC2)cn1 | 11 |
| Cc1cnn(CCCNC(=O)NC(C)C(=O)Nc2ccccc2)c1 (centres undefined) | 7.04 |
| CN(CCNS(C)(=O)=O)C(=O)c1ccc(Cl)c(Cl)c1 | -52.4 |
| CN(Cc1cccc(OC(F)(F)F)c1)C(=O)c1cnsn1 | 0.963 |
| Cc1nsc(N2CCN(C(=O)Nc3cccc(F)c3)CC2)n1 | -18.3 |
| CN1CCCc2cc(NC(=O)N3CCOC(C(N)=O)C3)ccc21 (centres undefined) | 0.602 |
| CNC(=O)CN1CCOCC2(C1)CN(Cc1csnn1)CCO2 (centres undefined) | -89.3 |
| Cc1cccc(CO[C@@H]2CC[C@H]3[C@H]2OCCN3Cc2ccoc2)n1 | -109 |
| Cc1cnc(N2CCC(c3ccncc3)CC2)nc1-c1ccnn1C | 28.7 |
| Cc1ccccc1CC1(CO)CCCN(c2ncncc2C(C)C)C1 (centres undefined) | -22.2 |
| CCC1CN(C(=O)c2ccc(O)cn2)CCC(=O)N1Cc1ccccc1 (centres undefined) | 8.5 |
| CNc1nc(N2CCN(CC=C(C)C)C(CCO)C2)nc2c1CCC2 (centres undefined) | -0.6 |
| CCNC(=O)[C@@H]1C[C@H](N)CN1Cc1ccc(Sc2ccc(C)cc2)o1 | -48.3 |
| O=C1N(CC2CCCCC2)CCCC1(O)CN1CCc2[nH]ncc2C1 (centres undefined) | -5.84 |
| Cc1nnsc1CN1CC[C@@](O)(C2CCC2)[C@H](C)C1 | 11.8 |
| Cc1ccc(C(=O)NCCC2CN(C3CCCC3)CCO2)c(C)c1 (centres undefined) | -3.76 |
| NC(=O)c1ccc(CN2C(=O)C3(CCNCC3)Nc3ccccc32)cc1 | -6.38 |
| O=S(=O)(N[C@H]1CC[C@H]1NC1Cc2ccccc2C1)c1cccnc1 | 1.24 |
| O=C(NCCN1CCCC1)Nc1cc(C(=O)N2CCOCC2)ccc1Cl | -44.2 |
| NC(=O)CCC1CCCN(Cc2cnc(N3CCCCC3)nc2)C1 (centres undefined) | -11.1 |

| Compound | cytotoxicity at 10 µM [%] |
| --- | --- |
| CC(C)Cc1cc(CNC(=O)c2ccccc2C2CCNC2)no1 (centres undefined) | -45.5 |
| COc1cc(C)ccc1OCc1nc(C(=O)N2CCCO2)co1 | -45.9 |
| Cc1cnc(C)c(N2CCCC(CO)(Cc3ccccc3C)C2)n1 (centres undefined) | -17.2 |
| Cc1nccn1CC1CCCN(Cc2ccc(-c3cccnc3)cc2)C1 (centres undefined) | 2.97 |
| O=C(CC1COCCN1S(=O)(=O)c1ccccc1)NCc1ccccn1 (centres undefined) | 4.48 |
| Cc1n[nH]c(CN2CCN(c3ncnc4scc(C)c34)CC2)c1Cl | 58.4 |
| CCc1nc2c(NCC3COc4cc(OC)ccc4C3)ncnc2o1 (centres undefined) | 40.9 |
| N#CC1CCCN(c2ncnc3c2CCN(Cc2ccccc2)CC3)C1 (centres undefined) | -3.64 |
| COc1ccc(C(C)NC(=O)C2CCN(S(C)(=O)=O)CC2)cc1C (centres undefined) | -7.5 |
| CS(=O)(=O)c1ccc(NC(=O)N2C[C@H](O)[C@@H](N3CCOCC3)C2)cc1 | -46 |
| O=C(NCc1nc(NC2CCCC2)c2cc(Cl)ccc2n1)c1cncs1 | 4.15 |
| Cc1nc2c(NCC(C)N(C)c3ccccc3)ncnc2o1 (centres undefined) | 4.73 |
| CN(Cc1nc2ccsc2c(=O)[nH]1)C[C@@H]1CCCN2CCCC[C@H]12 | -7.33 |
| CC(C)c1cc(C(=O)N(C)Cc2cccc3ncccc23)n(C)n1 | 12.3 |
| N#Cc1cc(F)ccc1CN1CCCC1Cn1cccn1 (centres undefined) | 2.01 |
| COC(=O)c1ccc(N2CCN(C(=O)c3cnc(C)cn3)C(C)C2)cc1 (centres undefined) | 3.09 |
| Cc1cnn(CCNCC(O)COc2ccc(Cl)cc2Cl)c1 (centres undefined) | -1.76 |
| CC(C)c1n[nH]c(C(=O)Nc2ccccn2)c1Br | -31.7 |
| Cc1cccc(NC2CCN(C(=O)Nc3ccc(F)c(F)c3)CC2)n1 | 9.59 |
| CCNc1cc2c(nn1)CCN(C(=O)c1cc3cc(C)ccc3o1)C2 | -18.7 |
| Cc1ccc(-c2nc(CCNC(=O)NC3CCC(O)CC3)co2)cc1 (centres undefined) | -2.3 |
| CCn1c(C)cc(C(=O)N2CCc3nnc(N)cc3C2)c1C | -12.2 |

| Compound | cytotoxicity at 10 µM [%] |
| --- | --- |
| CC(=O)Nc1nc(C(=O)N2CCCC(n3cncn3)C2)cs1 (centres undefined) | -2.02 |
| Cc1cccc(C2(CNC(=O)CCNS(C)(=O)=O)CCCC2)c1 | -5.92 |
| Cc1nc(Nc2ncc(C)s2)cc(C2CCCN2)n1 (centres undefined) | 82 |
| Cc1nc(CN2C[C@@H]3CCCO[C@@H]3[C@H](N(C)C(C)C)C2)cs1 | 6.86 |
| Cc1cccc(CN2CCC3(CC2)CN(c2cnn(C)c2)C(=O)CO3)n1 | 3.94 |
| N#Cc1ccc(N2CCC3(CCC(=O)N3CCN3CCCC3)CC2)nc1 | -114 |
| Cc1ccccc1C(=O)N1C[C@@H]2CCN(c3cccnc3)C[C@@H]2C1 | -76.3 |
| CCCN1CCCn2c(nc(CNC(=O)c3nccn3C)cc2=O)C1 | 9.73 |
| COc1cc(N2CCC3(CC2)CCN(c2cccnc2)C3=O)ncn1 | -116 |
| CS(=O)(=O)N1CCC2(CC1)CC(NCc1ccco1)c1ccccc12 (centres undefined) | -110 |
| c1cnc(N2CCOCC3(CCCN(Cc4cccs4)C3)C2)nc1 (centres undefined) | -68.3 |
| Cn1cc(N2C[C@@H]3CN(CC4CCOCC4)C[C@@H]3C2=O)cn1 | 11.1 |
| Cc1noc(C)c1CN1CCc2ncnc(-c3ccoc3)c2CC1 | -92 |
| CN1C[C@H]2N(c3ncccn3)CCC[C@@]2(C(=O)NCC2CC2)C1 | -103 |
| CCOCC1CN(Cc2cnn(C)c2)Cc2nn(CC3CC3)cc21 (centres undefined) | -75.9 |
| Cc1noc(C)c1CN1CCOCC12CCN(c1nccs1)CC2 | -104 |
| O=C1COC2(CCN(Cc3cccs3)CC2)CN1c1cncnc1 | -124 |
| CS(=O)(=O)NC[C@]12COC[C@H]1CN(CC1CCC1)C2 | -110 |
| Cc1ccc2c(c1)CN(C(=O)c1cnc(C)cn1)C(CN(C)C)CO2 (centres undefined) | -22.3 |
| Fc1ccc(CN2CCO[C@H]3[C@H](OCC4CCCC4)CC[C@@H]32)cc1 | 37.9 |
| O=c1c(=CS(=O)(=O)Nc2ccc(Br)cc2)[nH]c(=O)n2cccc12 | -9.95 |
